Screening results deposited in PubChem by several laboratories.
Jurkat tox 60K: cytotoxicity toward Jurkat cells; Jurkat E6.1 viability, ATP luminescence, 48 h; inhibition, % at 4 µM; 1.2% of 56,000 active;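 active = inhibition above the mean inhibition of all tested compounds plus 3 SD, cut at about 28% in these data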
Ecoli WT expand: blocks growth of wild type E. coli BW25113 | OD600 absorbance | growth inhibition, % at 100 µM | 0.15% of 98,000 active | AID 710;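 active = growth inhibition above about 50% at one test dose, limit read from the data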;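 note: growth measured after 20 h incubation at 37 °C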
Ecoli tolC: E. coli tolC mutant growth inhibition; E. coli BW25113 tolC mutant growth, OD615; growth inhibition, % at 10 µM (by protocol); 2.2% of 65,000 active;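 active = growth inhibition at or above a cutoff equal to the mean over every tested compound plus 3 SD, cut at about 60% in these data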;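 note: growth measured after 20 h incubation at 37 °C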
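Test system: tolC-deleted E. coli BW25113; medium: LB with kanamycin 50 µg/mL; compound: single-point testing at 10 µM; incubation: 20 h compound exposure of bacteria at 37 °C; signal: OD at 615 nm; evaluation: growth inhibition in percent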
Fibroblast inh: blocks proliferation of human lung fibroblasts. LL 47 human lung fibroblast viability, ATP luminescence; active compounds read low. viability, % at 10 µM. 1.1% of 85,000 active. AID 719;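 active = viability at or below 50% in the single dose screen; inactive = viability above 50%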;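 note: compound exposure lasted 72 h before the ATP readout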
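Signal: luminescent ATP detection, CellTiter-Glo; assay system: LL 47 human lung fibroblasts; input: 1,150 cells/well; incubation: overnight cell rest, 72 h compound treatment at 37 °C; measure: % viability versus median cells-only luminescence; medium: IMEM growth medium with 15% fetal bovine serum; dosing: compound addition at 0.1% DMSO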
HUVEC inhibit: human endothelial cell proliferation inhibition; HUVEC proliferation, CellTiter-Glo luminescence, 72 h; active compounds read low; viability, % at 10 µM (by protocol); 1.1% of 86,000 active; AID 648;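 active = viability at or below 30%; inactive = viability above 30%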
H69AR inhibit: blocks growth of human H69AR lung tumor cells | H69AR lung tumor viability, ATP luminescence, 72 h; active compounds read low | viability, % at 10 µM | 6% of 85,000 active | AID 598;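 active = viability at or below 40%; inactive = viability above 40%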;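 note: multidrug resistant small cell line overexpressing MRP-1 efflux transporter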
A number is an active result; n = inactive; x = not tested or not shown. Only some compounds are listed: those with a hit (about 6.4% of all), similar ones and a draw of the others.

SMILES | Jurkat tox 60K | Ecoli WT expand | Ecoli tolC | Fibroblast inh | HUVEC inhibit | H69AR inhibit
Nc1ccc(C(=O)n2c3ccccc3c3ccccc32)cc1 | x | x | x | 50 | n | 19
Clc1ccc2[nH]c3c(c2c1)CCc1cn[nH]c1-3 | n | 78 | 100 | n | n | 22
CCCc1nc(-c2cc3ccc(C)cc3[nH]c2=O)no1 | x | n | n | n | n | n
Cc1ccc(C)c(Cn2c(=O)n(CCC(=O)NCc3ccco3)c(=O)c3ccccc32)c1 | n | n | n | n | n | n
Cc1cc(C)c2cc(CN(CCO)C(c3nnnn3Cc3ccc(F)cc3)C(C)C)c(=O)[nH]c2c1 (stereo not drawn) | n | n | 70 | n | n | n
COc1cccc(C(=O)Nc2ccc(NC(C)=O)cc2)c1 | x | n | x | x | x | x
CCOC(=O)c1[nH]c(C)c(/C(O)=C2\C(=O)C(=O)N(CCCN(C)C)C2c2cccnc2)c1C (stereo not drawn) | n | n | n | n | n | n
CCOc1ccccc1-c1nc(-c2cc3ccc(C)cc3[nH]c2=O)no1 | x | n | n | n | n | 40
N#CC1=C(N)NC(SCC(=O)Nc2ccccc2)=C(C#N)C12CCCC2 | x | n | n | x | x | x
Cn1c(CSc2nc3ccccc3n2C)nc2ccccc21 | x | n | x | n | n | n
COc1cc(NS(=O)(=O)c2ccc(C)cc2)c2ncccc2c1 | 79 | n | n | 9.1 | n | 4.0
CC(C)OC(=O)CSc1nnc(-c2ccccc2)n1N | x | n | x | n | n | n
Nc1nonc1-c1nc2ccccc2n1CC(=O)N/N=C\c1ccc(-c2ccc(Cl)cc2)o1 | x | n | x | x | x | x
COc1ccc(-c2nn(-c3ccccc3)cc2C(=O)Nc2nccs2)cc1 | x | n | x | n | n | 23
COc1ccc(NC(=O)c2cc(-c3ccccc3OC)on2)cc1 | 92.3 | n | n | x | x | x
O=C(NNC1=C(C(=O)C(F)(F)F)CCC1)c1ccccc1O | x | n | x | n | 6.8 | 30
Cc1ccc(N(C(C)C(=O)N2CCCCC2)S(C)(=O)=O)cc1C (stereo not drawn) | n | n | n | n | n | n
CCc1ccc(C(C(=O)NCCOC)N(C(=O)Cn2nnc3ccccc32)c2cccnc2)cc1 (stereo not drawn) | x | x | x | n | n | n
COc1ccccc1-c1cc(C(=O)Nc2ccccc2SC)no1 | n | n | n | x | n | n
CCOc1ccc(C(=O)c2cc([N+](=O)[O-])ccc2Cl)cc1 | x | n | x | x | x | x
c1ccc(-c2nnc3n2N=C(c2ccc4c(c2)OCO4)CS3)nc1 | x | n | n | n | n | n
CCN(CC)c1ccc(NC(=O)c2cccc(OC)c2)c(C)c1 | n | n | n | n | n | 19
O=C(NCCN1CCOCC1)c1cccc(Cl)c1 | n | n | n | n | n | n
C=CCn1c(=O)/c(=C/c2ccc(F)cc2)s/c1=C(\C#N)c1nnc2n1CCCCC2 | n | n | n | n | n | 39
CN1Cc2cc(C(=O)c3cc(Cl)cc(CSc4ncccn4)c3O)cnc2NC1=O | 98 | n | n | n | n | 25
SMILES | Jurkat tox 60K | Ecoli WT expand | Ecoli tolC | Fibroblast inh | HUVEC inhibit | H69AR inhibit
COCC(C)NC(=O)NC1(C(F)(F)F)Oc2ccc(Cl)cc2O1 (stereo not drawn) | x | n | n | n | n | 23
CCC(C)n1ncn(-c2ccc(N3CCN(c4ccc(OCC5COC(Cn6cncn6)(c6ccc(Cl)cc6Cl)O5)cc4)CC3)cc2)c1=O (stereo not drawn) | x | x | n | n | 18 | n
Cc1cc(=O)[nH]c(N=N/C(=N/Nc2ccc(O)cc2)c2ccccc2)n1 | x | n | x | n | n | 32
O=C(CN(Cc1ccc2c(c1)OCO2)C(=O)CSc1nc2ccccc2o1)NC1CCCCC1 | n | n | 100 | n | n | n
O=C(O)CNS(=O)(=O)c1ccc(Br)s1 | n | n | n | n | n | n
Cc1cc(NC(=O)CCS(=O)(=O)c2nc(-c3ccccc3)cc(C(F)(F)F)n2)no1 | 33 | x | n | 5.6 | 24 | 0.7
O=C(Nc1ccccn1)c1c(O)c2cccc3c2n(c1=O)CCC3 | n | n | n | n | n | 35
O=C1CC(c2ccccc2)n2nc(NC(=O)c3ccccc3)nc2N1 (stereo not drawn) | x | n | x | x | x | x
CCN(CC)C(=O)C1CCCc2c1[nH]c1ccc(Cl)cc21 (stereo not drawn) | 39.9 | x | n | n | n | n
COc1ccc(/C=N/Nc2snc(SC)c2C#N)cc1OC | x | n | x | n | n | n
Cc1ccc(C(=O)NNC(=O)c2ccc(SCC3CCCO3)c([N+](=O)[O-])c2)cc1 (stereo not drawn) | x | n | x | n | n | n
CCn1c(=O)n(CC)c2cc([N+](=O)[O-])ccc21 | x | n | x | x | x | x
